# Laboratory results from ChEMBL document CHEMBL4425134, “Analogs of the ATP-Sensitive Potassium (KATP) Channel Opener Cromakalim with in Vivo Ocular Hypotensive Activity” (J Med Chem, 2016).
# Calls of active or inactive are those of the source. The calls are words filed in the database; no cut-off is given here.
# Experiments:
# [1] = (§1) Toxicity in normotensive C57BL/6 mouse assessed as effect on cell structure in aqueous humor outflow pathway at 5 mM administered topically as solution in mixture of DMSO, cremophor EL and PBS once daily as bolus dose to contralateral eye for 5 days by hematoxylin and eosin staining based transmission electron microscopic analysis; assay type: organism-based; conditions: in vivo, topical_or_ocular, 120 h, 5000 µM
# Mus musculus [2] = assay: Antiglaucoma activity in normotensive C57BL/6 mouse assessed as reduction in intraocular pressure at 5 mM administered topically as solution in mixture of DMSO, cremophor EL and PBS once daily as bolus dose to contralateral eye for 5 days pretreated with 5 mM dexcromakalim for 6 days by tonometer; assay type: functional
# In short: (§2)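 Following baseline IOP, C57BL/6 mice were dosed topically once daily with a 5 µl bolus to one eye. Dexromakalim was given for 6 days, then levromakalim for 5 days. Each was made as a 100 mM DMSO stock diluted to 5 mM with 10% cremophor EL in PBS. IOP was read by rebound tonometer versus the vehicle-treated contralateral eye.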
# [3] = as §1, with “number” for “structure”; assay type: organism-based; conditions: in vivo, topical_or_ocular, 120 h, 5000 µM
# Mus musculus [4] = assay: Antiglaucoma activity in normotensive C57BL/6 mouse assessed as reduction in intraocular pressure at 5 mM compound solution in PBS administered topically once daily as bolus dose to one eye for 6 days measured up to 23 hrs post daily administration by tonometer; assay type: functional
# In short: (§3)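 Mice received a 5 mM solution in PBS as a 5 µl topical bolus to one eye once daily for 6 days, with PBS to the contralateral eye. IOP was read by rebound tonometer in conscious mice at 1, 4 and 23 h post-dose and averaged. Values are expressed as treated minus control eye. Readings continued after treatment stopped. n=10 (days 1–9), n=6 (days 10–12).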
# [5] = (§4) Toxicity in normotensive C57BL/6 mouse assessed as effect on cell structure in aqueous humor outflow pathway at 5 mM administered topically as solution in PBS once daily as bolus dose to contralateral eye for 5 days by hematoxylin and eosin staining based transmission electron microscopic analysis; assay type: organism-based; conditions: in vivo, topical_or_ocular, 120 h, 5000 µM
# Mus musculus [6] = assay: Antiglaucoma activity in normotensive C57BL/6 mouse assessed as reduction in intraocular pressure at 5 mM administered topically as solution in PBS once daily as bolus dose to contralateral eye for 5 days followed by 5 mM sodium (3S,4R)-6-cyano-2,2-dimethyl-4-(2-oxopyrrolidin-1-yl)chroman-3-yl phosphate treatment for 5 days by tonometer; assay type: functional
# In short: (§5)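 C57BL/6 mice received sequential once-daily topical 5 µl boluses of 5 mM enantiomers dissolved in PBS to one eye, with vehicle to the contralateral eye. IOP was read by rebound tonometer in conscious mice at 1, 4 and 23 h post-dose, averaged, and expressed relative to the vehicle eye. n=10.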
# [7] = (§6) Toxicity in normotensive C57BL/6 mouse assessed as effect on cell number in aqueous humor outflow pathway at 5 mM administered topically as solution in PBS once daily as bolus dose to contralateral eye for 5 days by hematoxylin and eosin staining based transmission electron microscopic analysis; assay type: organism-based; conditions: in vivo, topical_or_ocular, 120 h, 5000 µM
# Oryctolagus cuniculus [8] = assay: (§7) Antiglaucoma activity in normotensive Dutch-belted pigmented rabbit assessed as reduction in intraocular pressure at 2.5 mM administered topically as solution in PBS once daily as bolus dose to contralateral eye for 4 days followed by 5 mM compound treatment for 4 days measured up to 23 hrs post daily administration by tonometer; assay type: functional
# In short: (§8)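 In normotensive Dutch-belted pigmented rabbits, a PBS solution was applied topically as a 50 µL bolus to one eye once daily: 2.5 mM for 4 days, then 5 mM for 4 days. IOP was measured at 1, 4 and 23 h after each dose and averaged. Values are the absolute difference between treated and control eyes (mmHg).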
# Oryctolagus cuniculus [9] = assay: as §7, with “5” for “2.5”, “pretreated with 2.5” for “followed by 5”, “compound” for “compound treatment”; assay type: functional; in short: as §8
# Mus musculus [10] = assay: Antiglaucoma activity in normotensive C57BL/6 mouse assessed as reduction in intraocular pressure at 5 mM compound solution in PBS administered topically once daily as bolus dose to one eye for 6 days measured up to 72 hrs post treatment by tonometer; assay type: functional, organism-based; in short: as §3
# [11] = Solubility in water at 10 mg/ml; assay type: physicochemical; conditions: buffer
# [12] = Stability of compound in D2O solution; assay type: physicochemical
# Mus musculus [13] = assay: Antiglaucoma activity in normotensive C57BL/6 mouse assessed as reduction in intraocular pressure at 2.5 mM compound solution in PBS administered topically once daily as bolus dose to contralateral eye for 7 days measured up to 23 hrs post daily administration by tonometer; assay type: functional
# In short: (§9)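 C57BL/6 retired breeders (>7 months old) received a 5 µl bolus of 2.5 mM solution in PBS topically to one eye once daily for 7 consecutive days, with PBS to the contralateral eye. IOP was measured in conscious, non-anesthetized mice by hand-held rebound tonometer at 1, 4 and 23 h after dosing. Daily IOP is the mean of the three readings, expressed as treated minus vehicle eye (mm Hg). n=10 (days 1–10), n=6 after.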
# [14] = Prodrug activation in buffer containing ZnCl2, MgCl2 and sodium glycine assessed as alkaline phosphatase (unknown origin)-mediated levcromakalim formation; conditions: human
# [15] = Toxicity in normotensive C57BL/6 mouse assessed as alteration in morphology of aqueous humor outflow pathway at 2.5 mM compound solution in PBS administered topically once daily as bolus dose to contralateral eye for 7 days by hematoxylin and eosin staining based transmission electron microscopic analysis; assay type: organism-based; conditions: in vivo, topical_or_ocular, 168 h, 2500 µM
# In short: (§10)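 After once-daily topical dosing of C57BL/6 mice with 2.5 mM in PBS (5 µl), some animals were sacrificed. Aqueous outflow pathway tissues (trabecular meshwork, Schlemm's canal) were examined by hematoxylin and eosin stained sections and by transmission electron microscopy. Cell structure and number were compared with vehicle-treated eyes.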
# Mus musculus [16] = assay: Antiglaucoma activity in normotensive C57BL/6 mouse assessed as reduction in intraocular pressure at 5 mM administered topically as solution in PBS once daily as bolus dose to contralateral eye for 5 days pretreated with 5 mM sodium (3R,4S)-6-cyano-2,2-dimethyl-4-(2-oxopyrrolidin-1-yl)chroman-3-yl phosphate for 5 days by tonometer; assay type: functional; in short: as §5
# [17] = as §6, with “at 2.5” for “at 5”, “mM compound” for “mM administered topically as”, “PBS administered topically” for “PBS”, “for 7” for “for 5”; assay type: organism-based; conditions: in vivo, topical_or_ocular, 168 h, 2500 µM; in short: as §10
# [18] = as §4, with “at 2.5” for “at 5”, “mM compound” for “mM administered topically as”, “PBS administered topically” for “PBS”, “for 7” for “for 5”; assay type: organism-based; conditions: in vivo, topical_or_ocular, 168 h, 2500 µM; in short: as §10
# Mus musculus [19] = assay: Antiglaucoma activity in normotensive C57BL/6 mouse assessed as reduction in intraocular pressure at 5 mM administered topically as solution in mixture of DMSO, cremophor EL and PBS once daily as bolus dose to one eye for 6 days followed by 5 mM levcromakalim treatment for 5 days by tonometer; assay type: functional; in short: as §2
# [20] = as §1, with “to one” for “to contralateral”, “for 6” for “for 5”; assay type: organism-based; conditions: in vivo, topical_or_ocular, 144 h, 5000 µM
# [21] = as §1, with “cell number” for “cell structure”, “to one” for “to contralateral”, “for 6” for “for 5”; assay type: organism-based; conditions: in vivo, topical_or_ocular, 144 h, 5000 µM
# [22] = Stability in D2O solution assessed as compound decomposition after 1 week by 1H NMR analysis; assay type: physicochemical; conditions: 168 h
# [23] = Stability in D2O solution assessed as compound decomposition after 1 week by 31P NMR analysis; assay type: physicochemical; conditions: 168 h
# Mus musculus [24] = assay: Antiglaucoma activity in normotensive C57BL/6 mouse assessed as reduction in intraocular pressure at 2.5 mM compound solution in PBS administered topically once daily as bolus dose to contralateral eye for 7 days measured up to 48 hrs after cessation of drug treatment by tonometer; assay type: functional, organism-based; in short: as §9
# Mus musculus [25] = assay: Antiglaucoma activity in normotensive C57BL/6 mouse assessed as reduction in intraocular pressure at 5 mM administered topically as solution in mixture of DMSO, cremophor EL and PBS once daily as bolus dose to one eye for 5 days measured up to 23 hrs post daily administration by tonometer; assay type: functional; in short: as §2
smiles,measurement,setting,value
CC1(C)Oc2ccc(C#N)cc2[C@@H](N2CCCC2=O)[C@@H]1O [LEVCROMAKALIM],Activity,[1],Non-Toxic
same,Activity,Mus musculus [2],3.37 mmHg
same,Activity,[3],Non-Toxic
CC(C)C[C@@H](NC(=O)CN)C(=O)O[C@H]1[C@H](N2CCCC2=O)c2cc(C#N)ccc2OC1(C)C,Activity,Mus musculus [4],1.57 mmHg
CC1(C)Oc2ccc(C#N)cc2[C@H](N2CCCC2=O)[C@H]1OP(=O)([O-])[O-].[Na+].[Na+],Activity,[5],Non-Toxic
same,Activity,Mus musculus [6],0.14 mmHg
same,Activity,[7],Non-Toxic
CC1(C)Oc2ccc(C(F)(F)F)cc2[C@@H](N2CCCC2=O)[C@@H]1OP(=O)([O-])[O-].[Na+].[Na+],Activity,Oryctolagus cuniculus [8],1.06 mmHg
same,Activity,Oryctolagus cuniculus [9],1.6 mmHg
same,Activity,Mus musculus [10],Active
same,Activity,Mus musculus [4],3.91 mmHg
CC1(C)Oc2ccc(C#N)cc2[C@@H](N2CCCC2=O)[C@@H]1OP(=O)([O-])[O-].[Na+].[Na+] (racemic),solubility,[11],Soluble
same,Stability,[12],> 6 months
same,Activity,Mus musculus [13],2.5 mmHg
CC(C)C[C@H](NC(=O)CN)C(=O)O[C@H]1[C@H](N2CCCC2=O)c2cc(C#N)ccc2OC1(C)C,Activity,Mus musculus [4],2.45 mmHg
CC(C)C[C@H](NC(=O)CN)C(=O)OCO[C@H]1[C@H](N2CCCC2=O)c2cc(C#N)ccc2OC1(C)C,Activity,Mus musculus [4],1.93 mmHg
CC1(C)Oc2ccc(C#N)cc2[C@@H](N2CCCC2=O)[C@@H]1OP(=O)([O-])[O-].[Na+].[Na+],Drug metabolism,[14],Metabolite_Detected
same,Activity,Oryctolagus cuniculus [8],2.02 mmHg
same,Activity,[15],Non-Toxic
same,Activity,Mus musculus [16],3.82 mmHg
same,Activity,[5],Non-Toxic
same,Activity,Oryctolagus cuniculus [9],2.26 mmHg
same,Activity,[7],Non-Toxic
same,Activity,Mus musculus [13],3.14 mmHg
same,Activity,[17],Non-Toxic
same,Activity,[18],Non-Toxic
CC1(C)Oc2ccc(C#N)cc2[C@H](N2CCCC2=O)[C@H]1O [(-)-CROMAKALIM],Activity,Mus musculus [19],0.73 mmHg
same,Activity,[20],Non-Toxic
same,Activity,[21],Non-Toxic
CC1(C)Oc2ccc(C#N)cc2[C@@H](N2CCCC2=O)[C@@H]1OCOP(=O)([O-])[O-].[Na+].[Na+] (racemic),Stability,[22],Stable
same,Stability,[23],Stable
same,Activity,Mus musculus [13],1.81 mmHg
CC1(C)Oc2ccc(C#N)cc2[C@@H](N2CCCC2=O)[C@@H]1OP(=O)(O)O,Activity,Mus musculus [24],inactive
CC1(C)Oc2ccc(C#N)cc2[C@@H](N2CCCC2=O)[C@@H]1O (racemic) [LEVCROMAKALIM],Activity,Mus musculus [25],3.19 mmHg
